Test results from ChEMBL document CHEMBL1130297, “Synthesis of 5,6-dihydro-4-hydroxy-2-pyrones as HIV-1 protease inhibitors: the profound effect of polarity on antiviral activity” (J Med Chem, 1997).

Columns and labels:
[1] = Cytotoxicity in CEM cells in the absence of virus; assay type: cell-based; conditions: human, CEM (CCRF-CEM) cells; read-out: TC50 (the source's name)
In short: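 Toxicity read in uninfected CEM cells (no virus present), run alongside the cellular antiviral protocol. Reported as TC50.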

CCRF-CEM = assay: Antiviral activity in HIV infected CEM cells.; assay type: functional, cell-based; conditions: Homo sapiens
In short: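 Cytopathic-effect protection assay in HIV-infected CEM cells by a standard protocol. EC50 taken as the concentration at which 50% of cells are protected from cytopathic effects.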

[2] = biological target: Human immunodeficiency virus type 1 protease (Human immunodeficiency virus 1, UniProt Q72874); assay: In vitro inhibition activity against HIV-1 protease.
In short: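 HIV-1 protease inhibition read by HPLC assay at pH 6.2, modified from an earlier method. Buffer: 1.0 mM dithiothreitol, 80 mM MES, 160 mM NaCl, 1.0 mM EDTA, 0.1% polyethylene glycol (MW 8000). Final protease concentration 1.5 nM. IC50 values reported.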

Which results are given for `Cc1ccc(C(C)(C)C)c(SC2=C(O)OC(CCc3ccccc3)(c3ccc(OCCO)cc3)CC2=O)c1` (stereo not drawn)?
CC50 [1]: 23 µM; EC50 (CCRF-CEM): 9.4 µM; IC50 [2]: 0.012 µM

With `Cc1cc(SC2=C(O)OC(CCc3ccc(O)cc3)(c3ccccc3)CC2=O)c(C(C)(C)C)cc1CO` (stereo not drawn) as the compound, how does the CC50 [1] read?
Its CC50 is over 100 µM.

And the EC50 (CCRF-CEM)?
Its EC50 is 4.7 µM.

What about the IC50 [2] of the same compound?
Its IC50 is 0.0017 µM.

Which results are given for `Cc1cc(SC2=C(O)OC(CCc3ccc(N)cc3)(C3CCCCC3)CC2=O)c(C(C)(C)C)cc1CO` (stereo not drawn)?
CC50 [1]: 80 µM; EC50 (CCRF-CEM): 1.4 µM; IC50 [2]: 0.0032 µM

Which results are given for `Cc1ccc(C(C)(C)C)c(SC2=C(O)OC(CCc3ccc(O)cc3)(c3ccccc3)CC2=O)c1` (stereo not drawn)?
CC50 [1]: 69 µM; EC50 (CCRF-CEM): > 69 µM; IC50 [2]: 0.011 µM

For `COc1ccc(C2(CCc3ccc(O)cc3)CC(=O)C(Sc3cc(C)c(CO)cc3C(C)(C)C)=C(O)O2)cc1` (stereo not drawn), which CC50 [1] is on record?
Its CC50 is over 100 µM.

What about the EC50 (CCRF-CEM) of the same compound?
Its EC50 is 2 µM.

Which CC50 [1] does the source give for `Cc1cc(SC2=C(O)OC(CCc3ccc(O)cc3)(c3ccc(O)cc3)CC2=O)c(C(C)(C)C)cc1CO` (stereo not drawn) here?
The CC50 was 21 µM.

And the EC50 (CCRF-CEM)?
Its EC50 is over 21 µM.

And the IC50 [2]?
Its IC50 is 0.12 µM.

Which results are given for `COCc1cc(C(C)(C)C)c(SC2=C(O)OC(CCc3ccccc3)(c3ccc(OCCO)cc3)CC2=O)cc1C` (stereo not drawn)?
CC50 [1]: 18 µM; EC50 (CCRF-CEM): > 18 µM; IC50 [2]: 0.0045 µM

Which CC50 [1] does the source give for `Cc1cc(SC2=C(O)OC(C)(CCc3ccc(O)cc3)CC2=O)c(C(C)(C)C)cc1CO` (stereo not drawn) here?
The CC50 was over 100 µM.

What about the EC50 (CCRF-CEM) of the same compound?
Its EC50 is 2.5 µM.

And the IC50 [2]?
Its IC50 is 0.0043 µM.

Which CC50 [1] does the source give for `Cc1cc(SC2=C(O)OC(CCc3cccc(N)c3)(c3ccccc3)CC2=O)c(C(C)(C)C)cc1CO` (stereo not drawn) here?
Its CC50 is 23 µM.

What about the EC50 (CCRF-CEM) of the same compound?
Its EC50 is 3.1 µM.

What about the IC50 [2] of the same compound?
Its IC50 is 0.004 µM.

Which CC50 [1] does the source give for `Cc1cc(SC2=C(O)OC(CCc3ccccc3)(c3ccc(OCCO)cc3)CC2=O)c(C(C)(C)C)cc1O` (stereo not drawn) here?
Its CC50 is 27 µM.

What about the EC50 (CCRF-CEM) of the same compound?
The EC50 was 4.2 µM.

What about the IC50 [2] of the same compound?
The IC50 was 0.0037 µM.

With `Cc1ccc(C(C)(C)C)c(SC2=C(O)OC(CCc3ccc(N)cc3)(c3ccccc3)CC2=O)c1` (stereo not drawn) as the compound, how does the CC50 [1] read?
Its CC50 is 54 µM.

And the EC50 (CCRF-CEM)?
The EC50 was over 54 µM.

And the IC50 [2]?
The IC50 was 0.024 µM.

For `Cc1cc(SC2=C(O)OC(CCc3cccc(O)c3)(c3ccccc3)CC2=O)c(C(C)(C)C)cc1CO` (stereo not drawn), which CC50 [1] is on record?
Its CC50 is over 100 µM.

What about the EC50 (CCRF-CEM) of the same compound?
The EC50 was 6.1 µM.

And the IC50 [2]?
Its IC50 is 0.0025 µM.

What does the source list for `Cc1cc(SC2=C(O)OC(CCc3ccc(N)cc3)(c3ccccc3)CC2=O)c(C(C)(C)C)cc1CO` (stereo not drawn)?
CC50 [1]: 94 µM; EC50 (CCRF-CEM): 3.7 µM; IC50 [2]: 0.0031 µM

What does the source list for `Cc1cc(SC2=C(O)OC(CCc3ccc(O)cc3)(C(C)C)CC2=O)c(C(C)(C)C)cc1CO` (stereo not drawn)?
CC50 [1]: > 100 µM; EC50 (CCRF-CEM): 0.6 µM; IC50 [2]: 0.0036 µM

Which CC50 [1] does the source give for `Cc1ccc(C(C)(C)C)c(SC2=C(O)OC(CCc3ccccc3)(c3ccc(O)cc3)CC2=O)c1` (stereo not drawn) here?
Its CC50 is 23 µM.

And the EC50 (CCRF-CEM)?
Its EC50 is over 23 µM.

What about the IC50 [2] of the same compound?
Its IC50 is 0.04 µM.

Which results are given for `Cc1cc(SC2=C(O)OC(CCc3ccccc3)(c3ccccc3)CC2=O)c(C(C)(C)C)cc1CO` (stereo not drawn)?
CC50 [1]: 66 µM; EC50 (CCRF-CEM): 2.5 µM; IC50 [2]: 0.0066 µM

Which CC50 [1] does the source give for `COc1cc(C(C)(C)C)c(SC2=C(O)OC(CCc3ccccc3)(c3ccccc3)CC2=O)cc1C` (stereo not drawn) here?
Its CC50 is 33 µM.

What about the EC50 (CCRF-CEM) of the same compound?
Its EC50 is over 33 µM.

And the IC50 [2]?
Its IC50 is 0.015 µM.

Which CC50 [1] does the source give for `Cc1ccc(C(C)(C)C)c(SC2=C(O)OC(CCc3ccccc3)(c3ccc(N)cc3)CC2=O)c1` (stereo not drawn) here?
Its CC50 is 67 µM.

And the EC50 (CCRF-CEM)?
Its EC50 is over 67 µM.

What about the IC50 [2] of the same compound?
The IC50 was 0.032 µM.

With `Cc1cc(SC2=C(O)OC(CCc3ccc(O)cc3)(C3CCCCC3)CC2=O)c(C(C)(C)C)cc1CO` (stereo not drawn) as the compound, how does the CC50 [1] read?
The CC50 was 75 µM.

And the EC50 (CCRF-CEM)?
Its EC50 is 0.5 µM.

What about the IC50 [2] of the same compound?
Its IC50 is 0.0041 µM.

Which results are given for `Cc1cc(SC2=C(O)OC(CCc3ccccc3)(c3ccc(OCCO)cc3)CC2=O)c(C(C)(C)C)cc1OCCO` (stereo not drawn)?
CC50 [1]: 25 µM; EC50 (CCRF-CEM): 1.8 µM; IC50 [2]: 0.0064 µM

What does the source list for `Cc1cc(SC2=C(O)OC(CCc3ccccc3)(c3ccccc3)CC2=O)c(C(C)(C)C)cc1OCCO` (stereo not drawn)?
CC50 [1]: 20 µM; EC50 (CCRF-CEM): > 20 µM; IC50 [2]: 0.0068 µM

With `Cc1cc(SC2=C(O)OC(CCc3ccccc3)(c3ccc(OCCO)cc3)CC2=O)c(C(C)(C)C)cc1CO` (stereo not drawn) as the compound, how does the CC50 [1] read?
The CC50 was 67 µM.

And the EC50 (CCRF-CEM)?
The EC50 was 4.2 µM.

What about the IC50 [2] of the same compound?
The IC50 was 0.0014 µM.

What does the source list for `Cc1cc(SC2=C(O)OC(CCc3ccccc3)(c3ccccc3)CC2=O)c(C(C)(C)C)cc1O` (stereo not drawn)?
CC50 [1]: 23 µM; EC50 (CCRF-CEM): > 23 µM; IC50 [2]: 0.033 µM

What does the source list for `Cc1ccc(C(C)(C)C)c(SC2=C(O)OC(CCc3ccccc3)(c3ccccc3)CC2=O)c1` (stereo not drawn)?
CC50 [1]: 55 µM; EC50 (CCRF-CEM): > 55 µM

With `Cc1cc(SC2=C(O)OC(CCc3ccc(N)cc3)(C(C)C)CC2=O)c(C(C)(C)C)cc1CO` (stereo not drawn) as the compound, how does the CC50 [1] read?
Its CC50 is over 100 µM.

What about the EC50 (CCRF-CEM) of the same compound?
The EC50 was 0.5 µM.

What about the IC50 [2] of the same compound?
Its IC50 is 0.0027 µM.
